# Bioassay records from PubChem BioAssay.
# The list is not random: actives were taken first. Their share in the collection is about 4.5%.
# TAAR1 agonist: human TAAR1 agonists, primary screen, Fluo-8 calcium fluorescence, CHO RD-HGA16 cells; Trace amine-associated receptor 1 (Homo sapiens), Q96RJ0; vehicle wells 0%, saturating PEA agonist 100%; activation, % at 3 µM; actives 0.99% (n = 360,000); AID 624467, 2012;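 active = activation above the mean activation of all test compounds in the run plus 3 SD, cut at about 38% in these data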
# Target sequence (Q96RJ0 whole entry, looked up): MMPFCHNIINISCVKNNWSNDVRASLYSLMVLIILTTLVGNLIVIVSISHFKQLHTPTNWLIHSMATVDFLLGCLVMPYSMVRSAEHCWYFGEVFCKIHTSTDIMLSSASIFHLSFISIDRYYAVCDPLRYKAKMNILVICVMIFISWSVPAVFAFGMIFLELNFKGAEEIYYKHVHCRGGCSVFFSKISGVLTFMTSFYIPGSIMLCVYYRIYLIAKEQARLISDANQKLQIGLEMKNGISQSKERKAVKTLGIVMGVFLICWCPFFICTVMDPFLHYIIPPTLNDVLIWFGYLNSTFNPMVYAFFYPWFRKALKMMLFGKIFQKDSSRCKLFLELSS
#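 Test system: RD-HGA16 (CHO) cells co-expressing Gα16 and hTAAR1; dosing: one-point dosing at 3 µM (nominal); timing: 17-24 h seeding, 75 min 37 °C dye, 30 min RT; signal: kinetic Fluo-8 calcium fluorescence; read-out basis: % activation relative to PEA EC100 response; controls: DMSO and PEA EC100; replicates: n 1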
# OX1R antag-1: OX1R (HCRTR1) antagonists, primary screen, fluorescence, CHO/OX1R cells, Fluo-8 calcium, orexin A | inhibition, % at 5 µM | Fluo-8 calcium fluorescence | Orexin/Hypocretin receptor type 1 (Homo sapiens), O43613 | actives 0.43% (n = 330,000) | AID 434989, 2010;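 active = inhibition above its plate's threshold, mean inhibition of all tested compounds on the plate plus 3 SD, cut at about 37% in these data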;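 also: 0% = orexin A challenge wells and 100% = SB-334867-A antagonist wells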
# CHO parental Ca: ATP-evoked calcium signal inhibitors, parental CHO, primary screen, counter-screen for OX1R antagonist project, cell-based, fluorescence, Fluo-8 calcium dye; inhibition, % at 5.6 µM; parental CHO-K1, ATP-induced calcium, Fluo-8 fluorescence; AID 463079, 2010; actives 0.63% (n = 330,000);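 active = inhibition above that plate's mean sample inhibition plus 3 SD, cut at about 26% in these data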;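 also: 0% = ATP-challenged DMSO wells and 100% = DMSO wells without ATP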
#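 Material: Parental CHO cells | Reagent: ATP | Compound dosing: Single nominal dose of 5.6 µM per compound | Detection: Intracellular calcium via Fluo-8 no-wash fluorescent dye | Read-out: % inhibition of ATP-induced calcium mobilization | Benchmarks: Low control ATP plus DMSO, high control DMSO only | Replicates: Singlicate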
# GPR7 antagonist: GPR7 receptor antagonists, primary screen, cell-based, fluorescence, single concentration; Neuropeptides B/W receptor type 1 (Homo sapiens), P48145; GPR7-expressing cells, fluorescence antagonist assay; inhibition, % at 4.4 µM; actives 1.1% (n = 290,000); AID 1861, 2009; in the data active = inhibition above about 16%, passing the limit was not always enough;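 also: cells stimulated with the agonist NPW; 0% = agonist with vehicle and 100% = vehicle without agonist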
# OX1R antag-2: antagonists of human orexin 1 receptor (OX1R) | inhibition, % at 6.6 µM | OX1R-expressing cells, FRET antagonist read-out | actives 1.8% (n = 330,000) | AID 485270, 2010 | Orexin/Hypocretin receptor type 1 (Homo sapiens), O43613; in the data active = inhibition mostly above about 38%, no sharp cut-off; inactive = mostly below about 40%;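 also: 0% = agonist challenge alone and 100% = reference antagonist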
# TAAR1 antag: human TAAR1 antagonists, primary screen, Fluo-8 calcium fluorescence, CHO RD-HGA16 cells. AID 624466, 2012. inhibition, % at 3 µM. actives 1.5% (n = 360,000). antagonist;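 active = inhibition above a per-plate cutoff, the mean inhibition of test compounds on that plate plus 3 SD, cut at about 49% in these data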;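 also: 0% = DMSO plus EC80 beta-PEA response and 100% = DMSO alone without agonist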
#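 Material: CHO RD-HGA16 cells bearing hTAAR1; compound dosing: one-point dosing, 3 µM nominal final; schedule: dye loading 75 min at 37 °C, then 30 min room temperature; measured by: calcium fluorescence with Fluo-8; control set: vehicle and agonist controls; replication: n of 1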
# OX1R HTRF confirm: OX1R (HCRTR1) antagonists, confirmation, cell-based, HTRF; shares compounds with OX1R antag-2; OX1R-expressing cells, HTRF antagonist assay; inhibition, % at 6.6 µM; actives 49% (n = 1,800); AID 492964, 2010; in the data active = inhibition above about 55%;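 also: CHO cells expressing OX1R stimulated with orexin A at about EC80; 0% = agonist challenge alone and 100% = reference antagonist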
# CHO-K1 HTRF cnt: signal inhibition in parental CHO-K1 cells, counter-screen for OX1R antagonist project, cell-based, HTRF; shares compounds with OX1R antag-2; HTRF counterscreen; inhibition, % at 6.6 µM; actives 48% (n = 1,800); AID 493232, 2011; in the data active = inhibition above about 17%;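 also: 0% = agonist challenge with vehicle and 100% = vehicle alone without agonist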
# Active calls of the source: *; nt = no result given; + = active, no number.
SMILES,TAAR1 agonist,OX1R antag-1,CHO parental Ca,GPR7 antagonist,OX1R antag-2,TAAR1 antag,OX1R HTRF confirm,CHO-K1 HTRF cnt
CCOC(=O)c1ccc2c(c1)N(CC)/C(=C\C=C1/SC(=S)N(CC)C1=O)N2CC,nt,nt,nt,-8,nt,nt,nt,nt
Brc1cc2ccccc2[n+](Cc2ccccc2)c1,8,-3,-15,nt,102*,1,52,62*
CC1CCN(S(=O)(=O)CCNC(=O)c2ccccc2)CC1,2,-12,-8,nt,89*,4,9,2
COCC(C)NC(=O)c1cccc([N+](=O)[O-])c1 (stereo not drawn),0,2,-1,-8,127*,5,19,19*
O=C(CCCn1c(=S)[nH]c2cc3c(cc2c1=O)OCO3)NCc1ccccc1Cl,0,-11,-3,-1,11,-14,nt,nt
CCOC(=O)C1Nc2ccccc2C2C(O)C(O)CC12 (stereo not drawn),4,-12,-12,nt,83*,5,27,20*
CCN(CC(=O)Nc1ccccc1C(F)(F)F)C(=O)CCc1nc2ccccc2c(=O)[nH]1,0,13,-9,-7,82*,-8,46,-1
Cc1ccccc1NC(=O)CSc1nnc(-c2ccccc2)n1-c1ccccc1,3,-35,-20,6,26,-8,nt,nt
CCOC(=O)c1c(C)nc2c(C)cccn12,7,-15,-3,-4,3,1,nt,nt
COC(=O)c1ccccc1NC(=O)COC(=O)Cc1ccc(S(=O)(=O)N2CCOCC2)s1,10,nt,nt,nt,nt,17,nt,nt
O=C(O)CNc1ncccc1[N+](=O)[O-],3,-3,-12,-2,+,-14,32,46*
O=C(O)c1ccc(SCc2ccccc2)nc1,1,16,3,nt,10,2,nt,nt
CNc1ccc(/C=C(\CCC(=O)O)c2nc3ccccc3s2)cc1[N+](=O)[O-],1,-5,15,-6,87*,-2,24,12
CCOC(=O)c1nn(-c2ccccc2)c(=O)c(C#N)c1C,5,-13,-10,-8,145*,-2,48,81*
O=[N+]([O-])c1ccc(C[n+]2cccc3ccc4cccnc4c32)cc1,2,0,-13,-9,137*,-4,45,56*
CCOC(=O)/C(C#N)=C\C=C1C=CN(C)C=C1,25,3,6,-3,100*,21,51,62*
Cc1ccc(C(=O)c2c(C)oc3c2C(=O)C(=O)c2ccccc2-3)cc1,nt,-7,-31,13,135*,nt,70*,27*
COC(=O)C1=C(C)N(Cc2cccc(C(F)(F)F)c2)C(=NCc2ccc(C(F)(F)F)cc2)NC1c1ccccc1 (stereo not drawn),10,nt,nt,nt,nt,19,nt,nt
Cc1noc(C)c1C(=O)Nc1nc(-c2cccs2)cs1,8,-18,-20,nt,15,8,nt,nt
COc1ccc2cc3cc(C(=O)NCCCN4CCOCC4)oc3nc2c1,0,-13,-3,8,135*,-20,56*,35*
CC(C)Nc1nc(NCCN2CCCC2)c2sc(-c3ccccc3)cc2n1,1,nt,nt,nt,nt,-5,nt,nt
CCOC(=O)c1nnn(-c2ccc([N+](=O)[O-])cc2[N+](=O)[O-])c1C,5,-6,-20,-3,143*,11,46,73*
CC(=O)N1CCn2c3c(c(=O)c4cc(C)ccc42)CCC31 (stereo not drawn),3,-11,-5,-5,82*,6,29,13
